Screening results: PubChem, several laboratories
STAT3 act: activators of IL-6 induced STAT3 signaling. U3A cells, IL-6 STAT3-luciferase reporter, luminescence; 100% = signal with IL-6 EC80 alone. AID 871. activation (% of control), % at 5.6 µM. 190,000 compounds, 0.91% hits;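 active = activation above the screen-wide mean of compound activation plus 3 SD, cut at about 130% in these data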
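Material: STAT1-lacking human U3A cells, STAT3 luciferase reporter | Benchmarks: IL-6-only wells as 100% reference | Probe or stimulus: IL-6 (33 ng/mL) | Timing: Compound 1 h, then IL-6 6 h at 37 °C | Detection: Luminescence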
STAT1 act: STAT1 signaling activation | 200,000 compounds, 2.6% hits | activation (% of control), % at 5.5 µM | NIH 3T3 STAT1-luciferase reporter, IFN-gamma, luminescence; 100% = IFN-gamma alone, no compound;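 active = activation above the screen-wide mean activation plus 3 SD, cut at about 130% in these data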
APP 5'UTR act: APP 5'UTR luciferase reporter activation | 190,000 compounds, 1% hits | SH-SY5Y APP 5'UTR luciferase reporter, luminescence; zero percent = DMSO vehicle wells | activation, % at 2 µM | AID 1276;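 active = activation above a set limit, based on mean plus 3 SD of controls, cut at about 140% in these data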
NF-kB expr up: NF-kB expression increase, human neuronal cells; NF-kB reporter expression; hits give high values; 190,000 compounds, 1.6% hits; fold change at 12.5 µM; in the data active = fold change above about 3.3
STAT3 inh: reduces IL-6 driven STAT3 reporter signal; U3A cells, IL-6 STAT3-luciferase reporter, luminescence; host cell line lacks STAT1; inhibition, % at 5.5 µM; 190,000 compounds, 0.89% hits;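 active = inhibition above the mean inhibition across all screened compounds plus 3 SD, cut at about 44% in these data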
STAT1 blocker: STAT1 signaling inhibition; NIH 3T3 STAT1-luciferase reporter, IFN-gamma, luminescence; inhibition, % at 5.5 µM; 200,000 compounds, 0.35% hits; AID 920;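 active = inhibition above a set limit, the mean inhibition across all tested compounds plus 3 SD, cut at about 34% in these data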
Each line names hits and unclear results; the compound was inactive in the other large screens. In the library only some 4.9% were active in any assay of this set; here they are far more common.

CCCc1ccc(OC(=O)c2ccc(O)cc2Cl)cc1	APP 5'UTR act 218, NF-kB expr up 4.3
CC(C)c1ccc(NC(=O)COc2ccccn2)cc1	STAT1 act 130
O=C(Nc1ncc(Cc2ccccc2)s1)C1CCCO1 (configuration not stated)	NF-kB expr up 4.1
Cc1cc(C)n2c(=O)c3ccc(Cl)cc3nc2c1C#N	none
COc1cc(/C=N/Nc2ccccn2)ccc1OCC(C)C	STAT1 act 148.1
Cn1c(=O)c2c(nc(SCc3cccnc3)n2Cc2ccc(F)cc2)n(C)c1=O	none
Cc1ccccc1C(=O)Nc1ccccc1-c1nnn(CC(=O)Nc2ccc3c(c2)OCCO3)n1	none
Cc1ccc(S(=O)(=O)/N=C2/C=C(Sc3ncn[nH]3)C(=O)c3ccccc32)c(C)c1	STAT3 act 142
Nc1cc(C(=O)c2ccccc2)ccc1[N+](=O)[O-]	none
COC(=O)c1ccc(C(=O)NC(=S)Nc2ccc3nc(SC)sc3c2)cc1	none
Cc1ccc(S(=O)(=O)Nc2c(C)[nH]c(=O)[nH]c2=O)cc1C	none
N#Cc1c(/N=C/c2cc3ccccc3s2)sc2c1CCC2	none
CCN(CC)C(=O)c1cc2c(=O)n3ccccc3nc2s1	STAT3 act 134
CCC(CC(C)(C)O)C(=O)NNC(=S)Nc1ccccc1 (configuration not stated)	none
COC(=O)c1ccc(COC(=O)c2ccc(SC)cc2OC)cc1	STAT1 act 134.9
c1ccc(-c2noc(CCC3CCCC3)n2)cc1	none
CC(C)(O)C#Cc1ccc(C(=O)NC2CCCCC2)s1	none
Cc1ccc(N/C=C/C(=O)c2ccc(C)cc2)cc1	STAT1 act 144.3, NF-kB expr up 5.15
O=C(Nc1ccc(F)cc1)c1cnc(-c2ccccc2)nc1-c1ccccc1	STAT1 act 132.9
CCc1c(C)nc2ncnn2c1NCCc1ccccc1	none
C=CCNc1nc(N2CCCCC2)c(C#N)c2c1CN(Cc1ccccc1)CC2	NF-kB expr up 4.73
N/C(=N\OC(=O)c1cc(Br)ccc1Cl)c1ccccn1	APP 5'UTR act 180, NF-kB expr up 6
Cc1ccc(-n2nnc(-c3cccnc3Cl)n2)cc1	APP 5'UTR act 203.8, NF-kB expr up 8.58 (no result: STAT3 act, STAT3 inh)
O=C(Nc1ccc(Cl)c(Cl)c1)c1ccncc1	none
O=C1c2ccccc2NC(c2ccccc2)N1/N=C/c1ccccc1 (configuration not stated)	NF-kB expr up 3.8
CCNc1nc(SC(C(C)=O)C(C)=O)nc(N(C)C)n1	none
O=C1c2ccccc2NC(c2ccc(O)cc2)N1/N=C/c1ccc(O)cc1 (configuration not stated)	none
COc1cccc(C(=O)Nc2ccc(C(F)(F)F)n(C)c2=O)c1	APP 5'UTR act 136
CCC(C(=O)NCCC1=CCCCC1)c1ccccc1 (configuration not stated)	none
Clc1ccc(-c2nnc(-c3ccc(Br)o3)o2)c(Cl)c1	STAT1 act 138.9
CC(=O)Oc1ccc(NC(=O)CSc2ccccc2)cc1	NF-kB expr up 4.2
Cc1ccc(NC(=O)c2ccco2)c([N+](=O)[O-])c1	STAT1 act 138.8 (no result: NF-kB expr up)
c1cncc(-c2nc(NCc3ccco3)c3ccccc3n2)c1	none
CC(/C=N/NC(=O)c1ccco1)=C\c1ccccc1	APP 5'UTR act 161, NF-kB expr up 5.9
CCc1ccc(NC(=O)c2cc(CC(C)C)on2)cc1	none
O=C(O)c1cc(N/N=C/C(Cl)=C/c2ccccc2)ccc1Cl	STAT3 inh 50.8, STAT1 blocker 58.7
CNC(=S)N/N=C/c1ccc(OCC(=O)Nc2c(C)cc(C)cc2C)c(OC)c1	none
CCN=C1NN=C(c2cc(C)n(Cc3ccco3)c2C)CS1	STAT3 inh 82, STAT1 blocker 45
Cc1ccc(NC2OC(C(O)CO)C(O)C2O)cc1[N+](=O)[O-] (configuration not stated)	none
Cc1cccc(NC(=O)C(=O)NCC2CCCO2)c1 (configuration not stated)	STAT1 act 136
CCOC(=O)C1=C(C)N=c2s/c(=C/c3ccccc3)c(=O)n2C1c1ccc(OC)c(OC)c1 (configuration not stated)	none
O=C(NNC(=O)C1CCCN(S(=O)(=O)c2cccc(F)c2)C1)C1CC1 (configuration not stated)	none
COc1ccc(-c2csc(C)n2)cc1OC	none
O=C(NC(=S)N(CCO)Cc1ccccc1)c1ccc(S(=O)(=O)N2CCCC2)cc1	none
